This is a sample that favours compounds with a hit; in the whole collection about 1.9% have one here.
PG9 Ab binder: binds the HIV-1 gp120 antibody PG9; inhibition, % at 6.7 µM; TR-FRET gp120-PG9 antibody binding; hit rate 0.43% among 360,000; in the data active = inhibition above about 8.5%
MIN6 prolif-1: MIN6 beta-cell proliferation induction; MIN6 cells proliferation, ATPlite luminescence, 48 h; cells starved in 0.2% serum; 100% = growth in 10% serum; proliferation, % at 10 µM; hit rate 0.29% among 330,000; AID 2380;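 active = compounds whose signal lies at least 3.5 SD above the mean of all wells on their plate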
Rce1 inhib: yeast Ras-converting enzyme inhibition. yeast membranes, quenched prenylated peptide cleavage fluorescence. AID 2563. Q03530. calls only. hit rate 0.27% among 290,000;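 active = fall in fluorescence gain of 50% or more versus controls, with final raw signal at or below 3038400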
UCH37 DUB inh: blocks the human deubiquitinase UCH37 | purified proteasome/UCH37, Ub-AMC cleavage fluorescence | inhibition, % (concentration not given with the values) | hit rate 0.33% among 330,000 | AID 588478;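 active = mean inhibition over replicate wells above about 20%, limit read from the data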
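Schedule: 30 min plus 25 min, room temperature / Material: human UCH37 within purified proteasomes / Technique: AMC fluorescence intensity at 355/460 nm / Buffer or medium: pH 7.4 Tris-HCl (50 mM) with ovalbumin, ATP-MgCl2, DTT / Controls: wells without proteasome as full block, compound-free enzyme plus substrate as uninhibited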
Yeast superoxide: lowers age-related superoxide in aged yeast cells. AID 2690. hit rate 0.18% among 330,000. superoxide response (% of plate mean), % at 10 µM. S. cerevisiae aged cells, superoxide DHE fluorescence; stronger effect = lower value;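 active = superoxide response under a set limit, about three screen SD below normal, cut at about 65% in these data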;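 also: yeast aged for seven days with compound at 30 °C before DHE staining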
NR1D1 modulator: Rev-erb alpha (human) modulation. hit rate 0.79% among 370,000. Rev-erbα–FITC-DNA binding, fluorescence polarization, 90 min. P20393. activity, % at 10 µM. AID 1259318;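 active = activity above about 14%, limit read from the data; passing the limit was not always enough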
Target sequence (P20393 whole entry, looked up): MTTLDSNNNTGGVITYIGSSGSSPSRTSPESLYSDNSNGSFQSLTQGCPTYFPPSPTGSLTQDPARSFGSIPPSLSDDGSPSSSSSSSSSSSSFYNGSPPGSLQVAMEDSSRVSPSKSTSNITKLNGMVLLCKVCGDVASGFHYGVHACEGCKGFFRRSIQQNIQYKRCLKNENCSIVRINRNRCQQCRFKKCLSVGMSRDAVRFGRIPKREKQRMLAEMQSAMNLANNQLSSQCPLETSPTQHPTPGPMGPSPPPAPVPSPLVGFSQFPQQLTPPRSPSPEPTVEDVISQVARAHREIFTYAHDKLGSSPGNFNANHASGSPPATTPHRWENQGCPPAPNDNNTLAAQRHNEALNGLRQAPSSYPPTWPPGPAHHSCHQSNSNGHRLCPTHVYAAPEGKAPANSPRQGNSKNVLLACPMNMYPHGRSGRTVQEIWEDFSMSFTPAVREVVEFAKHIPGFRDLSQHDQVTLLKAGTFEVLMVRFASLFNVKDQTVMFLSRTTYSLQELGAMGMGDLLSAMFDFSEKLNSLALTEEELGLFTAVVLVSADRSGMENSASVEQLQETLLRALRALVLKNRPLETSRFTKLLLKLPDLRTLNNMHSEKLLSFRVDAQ
MIN6 prolif-2: MIN6 beta-cell replication induction, confirmed. MIN6 beta-cell proliferation, ATPlite luminescence, 48 h; cells kept in 0.2% serum; scaled between 0.2% and 10% serum. proliferation increase, % at 50 µM. 920 tested, under 10 active. shares compounds with MIN6 prolif-1;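 active = proliferation increase above 40% at any of the four tested concentrations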
Numbers stand for hits; – = inactive; · = no result shown.

SMILES	PG9 Ab binder	MIN6 prolif-1	Rce1 inhib	UCH37 DUB inh	Yeast superoxide	NR1D1 modulator	MIN6 prolif-2
Cc1cccc(NC(=O)Cn2cc(C(=O)C3CC3)c3ccccc32)c1	–	–	–	–	–	–	·
COc1cc(CNC(=O)c2ccc3c(c2)S(=O)(=O)c2ccccc2C3=O)cc(OC)c1	–	14.6	–	–	–	–	–
Cc1ccccc1C(=O)OCC(=O)NCC1COc2ccccc2O1 (centres undefined)	–	12	·	·	·	–	–
CCn1c(NC(=O)c2cccc(Cn3cc(Cl)cn3)c2)nc2ccccc21	–	–	–	–	–	–	·
C=CC[C@@H]1C=C[C@H](ON=C[C@@H](NS(=O)(=O)c2ccc(C)cc2)[C@H](C)/C=C/CC(=O)OC)[C@@H](CO)O1	·	·	·	–	·	·	·
Cc1ccccc1COc1ccc(C=NNC(=O)c2nnn(-c3nonc3N)c2CN2CCC(C)CC2)cc1	·	·	·	–	·	·	·
CC(C)=CC/C=C1\CCC(C(=O)O)C(C(=O)O)C1 (centres undefined)	–	5.5	–	–	–	–	–
CCC1CCCCN1CCCNC(=O)c1csc2c1CCCCC2 (centres undefined)	–	–	–	–	–	–	·
O=C(Cc1c(F)cccc1Cl)Nc1cc(S(=O)(=O)N2CCOCC2)ccc1N1CCCC1	–	–	·	–	–	–	·
NC(=O)c1cc([N+](=O)[O-])c(Cl)cc1NCc1cccnc1	–	12	·	–	–	–	–
O=C(CN1CCCC1)Nc1c(C(=O)C2CC2)oc2ccccc12	–	7.1	–	–	–	–	–
COc1cc2c(cc1OC)/C(=C/C(=O)c1ccc([N+](=O)[O-])c(C)c1)NCC2	–	11	–	–	·	–	–
Cn1c(=O)c2cc(NC(=O)Cc3cccnc3)ccc2n1-c1ccc2ccccc2c1	–	·	·	·	·	–	·
O=C(O)c1ccc(Cl)c(S(=O)(=O)NCC2CCCO2)c1 (centres undefined)	–	7.3	–	–	–	–	–
CC(C)CNC(=O)CN(C1CCCCC1)S(=O)(=O)c1ccccc1	–	9.1	–	–	–	–	–
CCOC(=O)C1(CC(C)=NNC(N)=O)CC(C)OC1=O (centres undefined)	·	·	·	–	·	·	·
CC1Cc2nc(SCC(=O)OCc3ccccc3)n(C)c(=O)c2S1 (centres undefined)	–	15.4	–	–	–	–	–
O=C(Cc1cccc2ccccc12)NN=Cc1ccncc1	·	·	·	–	·	·	·
COC(=O)c1c(C)nc(C)c(C(=O)OC)c1-c1ccsc1	–	–	–	–	–	–	·
COc1cc(/C=C/c2[nH]c(=O)[nH]c(=O)c2[N+](=O)[O-])cc(OC)c1O	–	5.7	–	–	–	–	–
O=C(NN=Cc1cccc([N+](=O)[O-])c1)C1CC1c1ccccc1 (centres undefined)	·	·	·	–	·	·	·
O=C(CN1C(=O)S/C(=C/c2cccs2)C1=O)N1CCCC1	–	10.0	·	–	–	–	–
CCC(C)N(C(=O)CSc1ncnc2sccc12)C1CCS(=O)(=O)C1 (centres undefined)	–	14	·	–	–	–	–
CCOc1cc(/C=N/n2cnnc2)ccc1OCC(=O)Nc1ccccc1OC	–	8.0	–	·	–	–	–
Cc1cc(C)c2nc(N=C(N)NC(=O)c3ccccc3)nc(C)c2c1	·	·	·	–	·	·	·
SMILES	PG9 Ab binder	MIN6 prolif-1	Rce1 inhib	UCH37 DUB inh	Yeast superoxide	NR1D1 modulator	MIN6 prolif-2
CC1=C(c2ccccc2)C(=S)NC(C)(C)C1	–	5.6	–	–	–	–	–
CCOC(=O)NN=C(C)c1ccc(-n2cnnn2)cc1	·	·	·	–	·	·	·
C/C(C=NNC(=O)c1cc(-c2ccc3ccccc3c2)n[nH]1)=C\c1ccco1	·	·	·	–	·	·	·
Cc1cc(C=NNC(=O)c2cccc([N+](=O)[O-])c2)c(C)n1-c1ccccc1	·	·	·	–	·	·	·
O=[N+]([O-])c1ccc(N2CCOCC2)cc1SCc1ccco1	–	0.0	–	–	–	–	–
CCOC(=O)c1c(C)[nH]c(C)c1C(=O)COC(=O)c1cccc(S(=O)(=O)NC)c1	–	11	–	–	–	–	–
Cc1cc(C(=O)OCc2nc3ccccc3s2)c(C)o1	–	8.7	–	–	–	–	–
O=C(O)CN1C(=O)/C(=C\c2cccc(OCc3ccc(F)cc3)c2)SC1=S	–	–	–	–	–	–	·
CCOC(=O)c1c(N)sc2c1CCN(CCc1ccccc1)C2	–	7.5	–	–	–	–	–
O=C1CCCC(O)=C1C=Nc1cccc(C(F)(F)F)c1	–	–	–	–	–	–	·
